KCNQ1 act: potentiators or activators of human KCNQ1 potassium channel; P51787; CHO-K1 KCNQ1, thallium flux FluxOR fluorescence; active compounds read high; B-score at 10 µM; 0.35% of 310,000 active; AID 2648;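 active means fluorescence ratio B-score, a plate-corrected score, at least three library SD, with initial intensity B-score within 5 SD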
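System: Stable KCNQ1 CHO-K1 line | Incubation: 90 min dye loading and 20 min compound exposure, both at room temperature | Measure: Ratio B score | Medium: Assay buffer for compound exposure, DMSO matched across wells | Compound dosing: Single-concentration screen | Probe or stimulus: K+/Tl+ depolarizing stimulus | Measured by: Kinetic FluxOR fluorescence, 10 s baseline plus 110 s post-stimulus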
KCNQ1 inh: inhibitors of human KCNQ1 potassium channel. P51787. B-score at 10 µM. CHO-K1 KCNQ1, FluxOR thallium flux fluorescence; active compounds read high. 1.3% of 310,000 active. AID 2642;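 active means compounds whose thallium flux B-score, printed positive for inhibition, exceeds three library SD while starting fluorescence stays within three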;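 further: channel opened by potassium depolarization with thallium stimulus after 20 min compound exposure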
Kir21 block: inhibitors of mouse Kir2.1 inward-rectifier potassium channel | B-score at 10 µM | P35561 | 0.85% of 310,000 active | HEK293-Kir2.1, FluxOR thallium flux fluorescence; active compounds read low;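 active means fluorescence ratio B-score at or below minus 3 SD of library scores, with starting-brightness B-score within 2 SD, cut at about -4.2 in these data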;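 further: channel flux triggered by added potassium and thallium sulfate stimulus; B-score of peak minus minimum fluorescence over baseline after thallium stimulus; more negative B-score means stronger Kir2.1 block with less thallium influx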
hERG rescue: compounds protecting human hERG from proarrhythmic drug block; activation (rescue from dofetilide block), less the hit threshold, % at 10 µM; CHO-hERG, FluxOR thallium flux, dofetilide IC70 present; 0.51% of 310,000 active; AID 1511;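 active means activation above the mean of controls blocked by dofetilide plus 5 SD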;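 further: thallium influx through hERG after potassium depolarization seen as dye fluorescence rise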
KCNK9 inh: human KCNK9 channel inhibition; Q9NPC2; HEK293 KCNK9, FluxOR thallium flux fluorescence; active compounds read low; B-score at 10 µM; 1.2% of 310,000 active; AID 488922;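 active means ratio B-score over 3 SD below the library mean, with starting fluorescence within 5 SD of its mean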;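 further: negative B-score means less thallium flux so channel inhibition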
KCNK3 inh: human KCNK3 channel inhibition, primary screen; O14649; 0.84% of 340,000 active; CHO-KCNK3 thallium flux, FluxOR fluorescence; active compounds read low; B-score at 10 µM;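 active means B-score under library mean minus 4 SD, starting fluorescence ratio at most library mean plus 5 SD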;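 further: more negative B-score means stronger inhibition of thallium flux through KCNK3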
Target sequence (O14649 whole entry, looked up): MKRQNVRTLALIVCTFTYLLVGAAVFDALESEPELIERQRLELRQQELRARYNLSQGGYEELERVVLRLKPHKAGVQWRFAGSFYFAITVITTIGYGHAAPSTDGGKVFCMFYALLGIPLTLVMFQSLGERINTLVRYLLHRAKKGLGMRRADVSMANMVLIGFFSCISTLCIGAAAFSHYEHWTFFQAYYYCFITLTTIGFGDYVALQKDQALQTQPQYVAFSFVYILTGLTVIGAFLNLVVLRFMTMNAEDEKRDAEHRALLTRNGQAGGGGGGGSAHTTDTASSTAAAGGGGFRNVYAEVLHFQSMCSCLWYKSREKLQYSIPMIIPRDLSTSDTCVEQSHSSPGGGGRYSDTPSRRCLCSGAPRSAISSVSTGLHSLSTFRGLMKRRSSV
KCNK3 confirm: confirmation of human KCNK3 two-pore domain potassium channel inhibitors; shares compounds with KCNK3 inh; 99% of 2,400 active; AID 651638; CHO-KCNK3 thallium flux, FluxOR fluorescence; 0% buffer, 100% carvedilol maximal block; ratio percent of control, % at 10 µM;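 active means ratio percent of control, averaged over triplicates, above buffer control mean plus 5 SD, cut at about 64% in these data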;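 further: ratio is the fluorescence rise from min to max over baseline after thallium stimulus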
KCNK3 uninduced: counter-screen for KCNK3 inhibitors: effect in non-induced cells; shares compounds with KCNK3 inh; non-induced KCNK3 parental cells, FluxOR thallium flux; active compounds read low; thallium flux ratio (lower = more inhibition) at 10 µM; 40% of 2,400 active; AID 651747;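 active means thallium flux ratio, averaged over three wells, more than 5 SD below the buffer control mean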;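 further: host cells are CHO cells without KCNK3 induction; ratio is peak minus trough fluorescence over baseline then normalized to buffer controls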
* hit, by the source's call; i = inactive; / = no result given. Hits are enriched below; roughly 3.7% of the tested compounds scored in any of these assays.

SMILES	KCNQ1 act	KCNQ1 inh	Kir21 block	hERG rescue	KCNK9 inh	KCNK3 inh	KCNK3 confirm	KCNK3 uninduced
O=C1c2cccc3cccc(c23)C(=O)N1CCc1ccccc1	i	i	0.49	-3.2	i	-9.6*	117.7*	i
C/C(=N\OC(=O)NC1CCCCC1)c1sc(-c2ccccc2)nc1C	i	i	0.37	-12.0	i	-10.8*	113.0*	0.14*
COC(=O)[C@H](CO)N1C(=O)[C@@H]2[C@H](C1=O)C1C=C[C@H]2C1	/	/	/	/	/	i	/	/
Cc1nc(N2CCCCC2)c2c(C)c(C(=O)Nc3cccc(C(F)(F)F)c3)sc2n1	i	13*	-2.08	-5.1	i	-10.7*	124.0*	0.115*
O=C(Nc1ccc(N2CCCC2)cc1)c1cccc(-c2cc3ccccc3oc2=O)c1	i	i	0.99	-7.3	i	-10.3*	83.7*	i
CCCn1cnnc1CNC(=O)C1CCC(=O)N(CCCc2ccccc2)C1 (stereo not drawn)	i	i	1.12	-2.9	i	i	/	/
COc1cc(NC(=O)c2ccccc2Cl)c2ncccc2c1	i	i	-0.02	-3.0	i	-9.12*	119.3*	0.151*
O=C(CSc1nnc(NC(=O)c2ccccc2F)s1)NCC1CCCO1 (stereo not drawn)	i	i	0.28	-8.8	i	-8.81*	86.0*	i
CCC(C)(C)n1nnnc1CN1CCN(C(c2ccccc2)c2ccccc2)CC1	i	i	0.43	-15.2	i	-12.9*	141.0*	0.128*
COc1ccc2oc(C(=O)NCc3cc(OC)c(OC)cc3OC)c(C)c2c1	i	i	1.34	-8.4	i	i	/	/
COc1ccc(CN(C)Cc2nc(Cc3cccc(F)c3)no2)c2cccnc12	i	i	-1.56	-26.8	i	i	/	/
CCOC(=O)Cn1c(-c2ccccc2)nc2ccccc2c1=O	i	i	-0.17	-12.0	i	i	/	/
O=C(Cc1ccc(Cl)cc1)NCCc1cnc[nH]1	i	i	-1.81	-1.2	i	i	/	/
Cc1ccc(NC(=O)c2ccc(Cl)c(S(=O)(=O)N3CCc4ccccc43)c2)nc1	/	/	/	/	/	-11.5*	144.3*	0.133*
COc1ccc(NC(=O)c2oc3ccccc3c2NC(=O)C(C)(C)C)cc1	i	i	-1.65	-8.6	i	i	/	/
COc1cc(OC)cc(N2C(=O)CC(N3CCC(C(=O)N4CCCCC4)CC3)C2=O)c1 (stereo not drawn)	i	i	0.02	-3.5	i	i	/	/
Cn1c(CSc2ccccc2)c(C#N)c2ccccc21	i	i	0.36	-1.8	i	-10.9*	105.0*	0.159*
O=C(Nc1ccc(CN2CCOCC2)cc1)c1ccc(-c2ccc(Cl)cc2Cl)o1	i	i	-0.01	-15.1	i	-9.66*	103.0*	i
CCOc1cc(/C=C2\C(=O)N(Cc3ccco3)C(C)=C2C(=O)OC)ccc1O	i	i	-0.16	-27.4	i	-9.47*	71.3*	i
O=C(Nc1cccc(-c2cn3ccccc3n2)c1)c1ccccc1	i	i	-0.8	-12.6	i	-11.7*	112.0*	i
COc1cc(C)ccc1OCCOc1c(Cl)cc(Cl)cc1Cl	i	i	0.15	-11.6	i	i	/	/
CC(=O)C1=C(Nc2ccccc2)CC(C)(O)C(C(C)=O)C1c1ccccc1 (stereo not drawn)	i	i	1.23	-3.1	i	-12.1*	52.3*	i
O=C(Nc1cccc(-c2nc3ccccc3c(=O)o2)c1)c1ccccc1	i	i	1.36	-0.3	i	-8.71*	107.7*	0.159*
CCOc1ccc(NC(=O)CN(C)C(=O)c2cccnc2SC)cc1OCC	i	i	-0.65	-9.7	i	i	/	/
CCOCc1c(C(=O)NCc2ccccc2CN2CCCC2)oc2ccccc12	/	/	/	/	/	i	/	/
SMILES	KCNQ1 act	KCNQ1 inh	Kir21 block	hERG rescue	KCNK9 inh	KCNK3 inh	KCNK3 confirm	KCNK3 uninduced
CCCCC(=O)Nc1cccc(-c2cn3ccccc3n2)c1	i	i	0.05	-8.0	i	-8.72*	120.7*	0.131*
C(=NN=C(NN=Cc1cccs1)NN=Cc1cccs1)c1cccs1	/	/	/	/	/	-15.3*	123.3*	i
Cc1ccc(S(=O)(=O)Nc2c(Cl)c(Cl)c(O)c3ccccc23)cc1	i	i	-4.15	-3.9	i	/	/	/
COc1cc(C)ccc1OCCOc1cc(C)ccc1Cl	i	i	2.5	-9.6	i	-8.72*	88.3*	i
Cc1ccc(C(=O)Nc2ccc(Br)c(C(F)(F)F)c2)cc1	i	i	-0.52	-21.8	i	-9.26*	119.7*	i
O=C(Cn1c(=O)oc2ccccc21)Nc1ccc(Br)cc1	i	i	-0.54	-0.8	i	i	/	/
COc1ccccc1CNS(=O)(=O)CCNCCc1ccccc1	/	/	/	/	/	i	/	/
C=CCn1c(SCC(=O)c2cccs2)nc2sc(CC)cc2c1=O	i	i	0.04	-9.0	i	-10.8*	127.7*	i
CC[C@@]1(C(=O)OC)N[C@H](CN(C)C(=O)Nc2ccc(C)cc2)[C@@H]2C(=O)N(C)C(=O)[C@@H]21	/	/	/	/	/	i	/	/
COc1ccccc1CC(=O)N(Cc1ccccc1)c1cccc(C)c1	i	i	-2	-11.2	i	-11.6*	103.0*	0.152*
CCOC(=O)N1CCC2(CC1)CC(=O)c1c(ccc3oc(C(=O)O)c(C)c13)O2	i	i	0.39	-16.5	i	-14.9*	0.0	i
Cc1c(C(=O)NCc2ccccc2)oc2ccc(S(=O)(=O)N3CCC4(CC3)OCCO4)cc12	i	i	-0.06	-3.9	i	i	/	/
COc1ccc(S(=O)(=O)N2CCCC2c2cccs2)cc1 (stereo not drawn)	i	i	-3.47	-11.8	i	i	/	/
CN(CCCN1c2ccccc2CCc2ccccc21)CC(=O)c1ccc(Cl)cc1	i	i	-1.31	-10.1	i	/	/	/
CC1CCCC(C)N1S(=O)(=O)c1ccc(NC(=O)c2ccccc2C(=O)N2CCOCC2)cc1 (stereo not drawn)	i	i	-0.85	-8.6	i	-11.7*	91.0*	i
CC(C)C(=O)N1CCN(c2ccccc2NC(=O)c2cccc3ccccc23)CC1	i	i	-0.22	1.2	i	i	/	/

Assay outcomes as filed in PubChem BioAssay.
